Results from different studies.
Lines come from different studies, so protocols differ.
Read-out: cell growth or viability

SMILES	cell line	test	conditions	measurement	result
CC(C)Nc1ccnc(Nc2cccc(-c3ccccc3)c2)n1	MV4-11	ATP luminescence	72 h	EC50	3.98 µM
CNC(=O)COc1cc2cc(Nc3nc(N4CCC(C(=O)NCCCCCCCNC(=O)C[C@@H]5N=C(c6ccc(Cl)cc6)c6c(sc(C)c6C)-n6c(C)nnc65)CC4)ncc3Cl)cc(OC)c2n(C)c1=O	human Fibroblast		72 h	EC50	~0.47 µM
COC(=O)c1cccc(-c2cccc(Nc3nccc(NC4CCCCC4)n3)c2)c1	MV4-11	ATP luminescence	72 h	EC50	7.59 µM
CC(C)=CCC[C@](C)(O)[C@H]1CC[C@]2(C)[C@@H]1[C@H](O)C[C@@H]1[C@@]3(C)CC[C@H](O[C@@H]4O[C@H](CO)[C@@H](O)[C@H](O)[C@H]4O[C@@H]4O[C@H](CO)[C@@H](O)[C@H](O)[C@H]4O)C(C)(C)[C@@H]3CC[C@]12C	BEAS-2B	MTT	72 h	IC80	> 100 µM
c1ccc(-c2cccc(Nc3nccc(NC4CCCCC4)n3)c2)cc1	MV4-11	ATP luminescence	72 h	EC50	> 4 µM
COc1cc(-c2ccc(-c3ccc(C(=N)N)nc3)s2)cc(OC)c1OC	LOX IMVI	SRB		GI50	1870 nM
COC(C)(C)CCC[C@](C)(O)[C@H]1CC[C@]2(C)[C@@H]1[C@H](O)C[C@@H]1[C@@]3(C)CC[C@H](O)C(C)(C)[C@@H]3CC[C@]12C	BEAS-2B	MTT	72 h	IC20	4.46 µM
Cc1cn(CC(c2cn(C)c3ccccc23)c2cn(C)c3ccccc23)nn1	human Fibroblast	MTS	20 µM, 24 h	inhibition	17.1%
CC[C@H](C)Nc1ccnc(Nc2cccc(-c3cccnc3)c2)n1	MV4-11	ATP luminescence	72 h	EC50	0.065 µM
CC(C)c1ccccc1S(=O)(=O)c1cc(N)c2ncccc2c1[N+](=O)[O-]	HN-6		72 h	IC50	> 20 µM
CC(C)Nc1ccnc(Nc2cccc(C(C)(C)C)c2)n1	MV4-11	ATP luminescence	72 h	EC50	> 13 µM
COC(=O)c1c(C)ncn1CC(c1c[nH]c2ccccc12)c1c[nH]c2ccccc12	human Fibroblast	MTS	20 µM, 24 h	inhibition	12%
Cn1nnc2c(C(N)=O)ncn2c1=O	SGC-7901			EC50	> 1000 µM
CC(C)(CO)Cn1nc(-c2ccc3nc(OCC(F)(F)F)ccc3c2)c2c(N)ncnc21	CRL8155			GI50	> 10000 nM
N#Cc1ccc(COC[C@H]2O[C@@H](n3c(NCc4ccc(Cl)c(Cl)c4)nc4c(N)ncnc43)[C@H](O)[C@@H]2O)cc1	HN-6		72 h	IC50	4.86 µM
CC(C)Nc1ccnc(Nc2cccc(-c3nccs3)c2)n1	MV4-11	ATP luminescence	72 h	EC50	9.46 µM
COC(=O)c1c(C)ncn1CC(c1cn(C)c2ccccc12)c1cn(C)c2ccccc12	human Fibroblast	MTS	20 µM, 24 h	inhibition	5.1%
COc1ccc(-c2ccc(-c3ccc(C(=N)N)nc3)s2)cc1	LOX IMVI	SRB		GI50	1880 nM
